# Assays:
# [1] = molecular target: T1, Anoctamin-1 (Homo sapiens) (UniProt Q5XXA6); assay: Inhibition of human ANO1 channel expressed in HEK293 cells at 10 uM incubated for 10 mins by FLIPR assay relative to control; type: cell-based
# T1 sequence (whole entry): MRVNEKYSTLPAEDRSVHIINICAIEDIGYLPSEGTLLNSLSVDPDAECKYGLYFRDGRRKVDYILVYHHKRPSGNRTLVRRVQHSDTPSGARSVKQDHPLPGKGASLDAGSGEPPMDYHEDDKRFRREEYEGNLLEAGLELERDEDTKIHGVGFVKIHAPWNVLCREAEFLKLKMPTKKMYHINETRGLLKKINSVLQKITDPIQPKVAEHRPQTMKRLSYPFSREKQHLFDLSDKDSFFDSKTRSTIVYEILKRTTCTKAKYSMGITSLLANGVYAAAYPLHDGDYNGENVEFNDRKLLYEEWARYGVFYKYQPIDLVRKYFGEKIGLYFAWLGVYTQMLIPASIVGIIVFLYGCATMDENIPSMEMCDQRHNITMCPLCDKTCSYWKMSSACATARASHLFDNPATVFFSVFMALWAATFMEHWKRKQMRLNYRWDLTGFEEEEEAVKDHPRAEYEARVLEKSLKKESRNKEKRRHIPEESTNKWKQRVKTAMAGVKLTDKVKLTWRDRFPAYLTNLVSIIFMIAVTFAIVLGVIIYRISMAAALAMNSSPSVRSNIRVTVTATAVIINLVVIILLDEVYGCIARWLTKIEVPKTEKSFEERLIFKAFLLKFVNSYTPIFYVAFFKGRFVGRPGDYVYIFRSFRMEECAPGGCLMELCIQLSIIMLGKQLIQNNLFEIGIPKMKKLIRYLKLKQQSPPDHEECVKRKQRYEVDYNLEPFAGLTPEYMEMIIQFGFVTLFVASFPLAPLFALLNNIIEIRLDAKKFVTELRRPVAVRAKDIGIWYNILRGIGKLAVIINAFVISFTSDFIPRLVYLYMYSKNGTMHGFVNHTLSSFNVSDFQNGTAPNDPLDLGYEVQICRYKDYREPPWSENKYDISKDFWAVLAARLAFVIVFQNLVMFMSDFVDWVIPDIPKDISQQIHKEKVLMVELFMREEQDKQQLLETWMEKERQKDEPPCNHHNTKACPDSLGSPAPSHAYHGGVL
# In short: (§1)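 HEK293 cells expressing human ANO1, 50,000 cells/well, plated overnight. Loaded with FLIPR Red membrane-potential dye in HEPES-buffered saline (pH 7.4) for 40-60 min at room temperature. Compound added for 10 min at room temperature, final DMSO 0.5%.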
# U138-MG [2] = assay: Antiproliferative activity against human U138 cells overexpressing ANO1 assessed as reduction in cell viability at 100 uM measured after 72 hrs by Celltiter-glo assay; type: functional
# In short: (§2)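 5.0×10^3 cells/well seeded, overnight, then compounds added as 1:4 serial dilutions in DMSO; viability read after 72 h with CellTiter-Glo luminescence. GI50 from fitted dose-response curves; triplicate wells, SD from three independent experiments. DMEM for U251 and U138, MEM for U87MG, both with 10% FBS and pen/strep, 37 °C, 5% CO2.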
# U-87 MG [3] = assay: Antiproliferative activity against human U87MG cells overexpressing ANO1 assessed as reduction in cell viability measured after 72 hrs by Celltiter-glo assay; type: functional, U-87MG ATCC; in short: as §2
# [4] = Antiproliferative activity against mouse primary astrocytes assessed as reduction in cell viability at 100 uM measured after 72 hrs by Celltiter-Glo luminescent assay; type: cell-based, Astrocyte
# In short: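 Primary astrocytes isolated from adult mouse brain by a previously reported method. 5.0×10^3 cells/well, compound as 1:4 serial DMSO dilutions, CellTiter-Glo viability at 72 h.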
# U-251 [5] = assay: Antiproliferative activity against human U251 cells overexpressing ANO1 assessed as reduction in cell viability measured after 72 hrs by Celltiter-glo assay; type: functional; in short: as §2
# Anoctamin-1 [6] = molecular target: T2, Anoctamin-1 (Homo sapiens, UniProt Q5XXA6); assay: Inhibition of human ANO1 channel expressed in HEK293 cells incubated for 10 mins by FLIPR assay; type: cell-based; in short: as §1
# T2 sequence (Q5XXA6 whole entry): T1 sequence (whole entry)
# Anoctamin-1 [7] = molecular target: T3, Anoctamin-1 (Mus musculus, UniProt Q8BHY3); assay: Inhibition of GFP-fused mouse ANO1 channel expressed in HEK293A cells assessed as inhibition of ATP-induced channel current amplitude at membrane potential of +80 mV by patch clamp electrophysiology assay; type: cell-based, HEK293-A
# T3 sequence (Q8BHY3 whole entry): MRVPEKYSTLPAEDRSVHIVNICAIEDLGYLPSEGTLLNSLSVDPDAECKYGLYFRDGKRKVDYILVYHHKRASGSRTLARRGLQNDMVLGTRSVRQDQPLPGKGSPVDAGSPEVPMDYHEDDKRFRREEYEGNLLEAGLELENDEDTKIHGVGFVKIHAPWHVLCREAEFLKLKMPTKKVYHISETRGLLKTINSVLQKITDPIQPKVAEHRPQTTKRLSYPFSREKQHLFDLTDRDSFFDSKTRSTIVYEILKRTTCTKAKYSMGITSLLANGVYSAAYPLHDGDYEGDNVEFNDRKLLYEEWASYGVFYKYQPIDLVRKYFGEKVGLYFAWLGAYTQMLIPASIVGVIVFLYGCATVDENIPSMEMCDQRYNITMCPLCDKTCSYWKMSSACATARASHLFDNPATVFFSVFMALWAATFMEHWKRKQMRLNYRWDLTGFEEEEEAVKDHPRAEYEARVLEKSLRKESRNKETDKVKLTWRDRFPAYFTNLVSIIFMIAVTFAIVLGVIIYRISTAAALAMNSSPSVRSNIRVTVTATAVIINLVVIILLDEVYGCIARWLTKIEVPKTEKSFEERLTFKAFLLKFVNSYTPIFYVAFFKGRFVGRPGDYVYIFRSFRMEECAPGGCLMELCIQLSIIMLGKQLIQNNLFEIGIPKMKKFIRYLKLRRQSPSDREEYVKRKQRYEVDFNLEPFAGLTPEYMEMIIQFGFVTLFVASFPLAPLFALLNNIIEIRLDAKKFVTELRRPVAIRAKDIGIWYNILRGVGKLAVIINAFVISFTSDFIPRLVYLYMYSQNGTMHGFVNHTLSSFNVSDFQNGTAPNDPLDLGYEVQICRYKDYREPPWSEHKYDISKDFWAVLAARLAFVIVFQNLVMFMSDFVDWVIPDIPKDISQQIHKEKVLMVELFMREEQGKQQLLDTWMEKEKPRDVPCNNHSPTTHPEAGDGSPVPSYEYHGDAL
# In short: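 Whole-cell recording at room temperature in HEK293A cells transfected with GFP-mANO1, GFP-mANO2 or GFP-mTTYH1. 1 s ramps from +80 to -80 mV, holding potential -10 mV. For ANO1/ANO2: pipette CsCl 146 mM with Ca-EGTA-NMDG, pH 7.3; bath NaCl-based, pH 7.3. For TTYH1: Tris-aspartate pipette (pH 7.2) and Tris-HCl bath (pH 7.4), with […] and BaCl2 added to block K+ channels, and hypotonic (220 mOsm/kg) bath. Washout recordings assessed reversibility.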
# U-251 [8] = assay: Antiproliferative activity against human U251 cells overexpressing ANO1 assessed as reduction in cell viability at 100 uM measured after 72 hrs by Celltiter-glo assay; type: functional; in short: as §2
# U-87 MG [9] = assay: Antiproliferative activity against human U87MG cells overexpressing ANO1 assessed as reduction in cell viability at 100 uM measured after 72 hrs by Celltiter-glo assay; type: functional, U-87MG ATCC; in short: as §2
# U138-MG [10] = assay: Antiproliferative activity against human U138 cells overexpressing ANO1 assessed as reduction in cell viability measured after 72 hrs by Celltiter-glo assay; type: functional; in short: as §2
compound,measurement,setting,value
NC(=O)c1c(NC(=O)c2ccco2)sc2c1CCC2,inhibition,[1],51.5%
CC(C)(C)C1CCc2c(sc(NC(=S)NC(=O)c3ccccc3)c2C(N)=O)C1 (stereo unspecified),inhibition at 100 µM,U138-MG [2],< 50%
same,GI50,U-87 MG [3],82.4 µM
same,inhibition,[1],70.3%
same,"inhibition at 72 h, 100 µM",[4],< 50%
same,GI50,U-251 [5],70.2 µM
same,IC50,Anoctamin-1 [6],3090 nM
same,IC50,Anoctamin-1 [7],5.66 µM
NC(=O)c1c(N)sc2c1CCC2,inhibition,[1],15.4%
CC(C)(C)C(=O)Nc1sc2c(c1C(N)=O)CCCCC2,inhibition at 100 µM,U138-MG [2],< 50%
same,inhibition at 100 µM,U-251 [8],< 50%
same,inhibition at 100 µM,U-87 MG [9],< 50%
same,inhibition,[1],67.9%
same,"inhibition at 72 h, 100 µM",[4],< 50%
same,IC50,Anoctamin-1 [6],4790 nM
same,IC50,Anoctamin-1 [7],4.07 µM
NC(=O)c1c(NC(=S)NC(=O)c2ccccc2Cl)sc2c1CCC2,inhibition at 100 µM,U138-MG [2],< 50%
same,inhibition at 100 µM,U-87 MG [9],< 50%
same,inhibition,[1],76.7%
same,"inhibition at 72 h, 100 µM",[4],< 50%
same,GI50,U-251 [5],94.6 µM
same,IC50,Anoctamin-1 [6],2290 nM
same,IC50,Anoctamin-1 [7],3.12 µM
CC(C)(C)C1CCc2c(sc(NC(=O)c3ccccc3)c2C(N)=O)C1 (stereo unspecified),inhibition,[1],22%
NC(=O)c1c(NC(=O)c2ccco2)sc2c1CCCCC2,inhibition,[1],< 10%
NC(=O)c1ccsc1NC(=O)c1ccccc1,inhibition,[1],< 10%
CC(C)(C)C1CCc2c(sc(N)c2C(N)=O)C1 (stereo unspecified),inhibition at 100 µM,U138-MG [2],< 50%
same,inhibition at 100 µM,U-87 MG [9],< 50%
same,inhibition,[1],80.1%
same,"inhibition at 72 h, 100 µM",[4],< 50%
same,GI50,U-251 [5],83.2 µM
same,IC50,Anoctamin-1 [6],2950 nM
same,IC50,Anoctamin-1 [7],2.5 µM
NC(=O)c1c(NC(=S)NC(=O)c2cccc(C(F)(F)F)c2)sc2c1CCC2,inhibition,[1],26.7%
NC(=O)c1c(NC(=S)NC(=O)c2cccc(Cl)c2)sc2c1CCC2,inhibition,[1],< 10%
CC(C)(C)C1CCc2c(sc(NC(=S)NC(=O)c3ccco3)c2C(N)=O)C1 (stereo unspecified),inhibition,[1],13.8%
NC(=O)c1c(NC(=S)NC(=O)c2ccccc2)sc2c1CCC2,GI50,U-87 MG [3],26 µM
same,inhibition,[1],70.5%
same,GI50,U-251 [5],24.4 µM
same,IC50,Anoctamin-1 [6],2830 nM
same,GI50,U138-MG [10],17.1 µM
same,IC50,Anoctamin-1 [7],2.63 µM
NC(=O)c1c(NC(=S)NC(=O)c2ccco2)sc2c1CCCCC2,inhibition,[1],21.8%
NC(=O)c1c(NC(=S)NC(=O)c2ccc3c(c2)OCO3)sc2c1CCC2,inhibition,[1],16.3%
COc1cc(C(=O)NC(=S)Nc2sc3c(c2C(N)=O)CCC3)cc(OC)c1OC,inhibition,[1],< 10%
NC(=O)c1c(N)sc2c1CCCCC2,inhibition,[1],< 10%

# Reference: ChEMBL document CHEMBL4706565, “Anti-glioma effects of 2-aminothiophene-3-carboxamide derivatives, ANO1 channel blockers” (Eur J Med Chem, 2020)
